Test results taken from BindingDB's records for doi:10.1016/j.bmcl.2015.12.102 (Reset Therapeutics, 2016).

Target: T1, Period circadian protein homolog 2 (Homo sapiens, UniProt O15055)
T1 sequence (O15055 whole entry): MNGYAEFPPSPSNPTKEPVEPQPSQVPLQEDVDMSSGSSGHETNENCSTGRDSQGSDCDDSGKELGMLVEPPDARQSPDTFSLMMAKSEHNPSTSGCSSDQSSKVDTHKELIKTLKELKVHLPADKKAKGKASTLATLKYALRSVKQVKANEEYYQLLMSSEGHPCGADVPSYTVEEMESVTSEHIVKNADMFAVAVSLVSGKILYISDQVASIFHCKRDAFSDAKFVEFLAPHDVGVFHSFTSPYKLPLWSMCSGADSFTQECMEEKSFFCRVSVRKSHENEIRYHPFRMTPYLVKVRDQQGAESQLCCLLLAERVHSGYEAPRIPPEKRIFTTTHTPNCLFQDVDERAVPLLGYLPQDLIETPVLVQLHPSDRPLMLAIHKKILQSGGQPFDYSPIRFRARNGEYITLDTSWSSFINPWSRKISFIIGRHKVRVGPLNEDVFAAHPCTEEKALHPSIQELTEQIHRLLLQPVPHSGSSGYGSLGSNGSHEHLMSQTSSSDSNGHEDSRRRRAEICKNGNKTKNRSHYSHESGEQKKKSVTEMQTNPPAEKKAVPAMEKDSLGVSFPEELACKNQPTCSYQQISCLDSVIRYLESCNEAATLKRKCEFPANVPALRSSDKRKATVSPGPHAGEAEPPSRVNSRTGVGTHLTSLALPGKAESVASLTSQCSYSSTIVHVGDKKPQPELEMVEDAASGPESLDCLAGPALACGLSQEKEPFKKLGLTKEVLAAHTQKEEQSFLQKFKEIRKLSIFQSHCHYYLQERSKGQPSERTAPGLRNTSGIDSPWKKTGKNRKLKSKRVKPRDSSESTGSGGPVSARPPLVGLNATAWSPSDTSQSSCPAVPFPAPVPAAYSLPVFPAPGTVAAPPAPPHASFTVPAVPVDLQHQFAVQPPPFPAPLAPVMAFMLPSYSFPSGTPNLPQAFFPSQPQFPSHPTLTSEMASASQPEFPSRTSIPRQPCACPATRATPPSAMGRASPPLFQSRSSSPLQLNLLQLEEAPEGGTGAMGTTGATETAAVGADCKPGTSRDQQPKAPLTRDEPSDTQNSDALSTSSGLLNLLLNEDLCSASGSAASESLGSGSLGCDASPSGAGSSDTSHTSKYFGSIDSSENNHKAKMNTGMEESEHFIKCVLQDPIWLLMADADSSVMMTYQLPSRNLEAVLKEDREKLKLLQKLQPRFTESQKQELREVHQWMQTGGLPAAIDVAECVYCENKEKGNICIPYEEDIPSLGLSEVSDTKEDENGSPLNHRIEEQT
Test: Reduction of amplitude effect of PER2 in human U2OS cells harboring Per2-dLuc luciferase reporter gene assessed as effects on circadian rhythms
In short: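 Human osteosarcoma U2OS cells carrying a Per2-dLuc luciferase reporter, treated continuously; circadian luminescence rhythm amplitude followed. 8-point threefold dilution series; EC50 taken as concentration giving 50% of the compound's own maximal response (titrations without plateau give no EC50).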

SMILES	EC50 [µM]
CCCCS(=O)(=O)N(Cc1ccco1)CC(O)Cn1c2ccccc2c2ccccc21 (stereo unspecified)	0.374
CC(C)CS(=O)(=O)N(Cc1ccco1)CC(O)Cn1c2ccccc2c2ccccc21 (stereo unspecified)	0.361
O=S(=O)(C1CCOC1)N(Cc1ccco1)CC(O)Cn1c2ccccc2c2ccccc21 (stereo unspecified)	1.18
CC(C)S(=O)(=O)N(Cc1ccco1)CC(O)Cn1c2ccccc2c2ccccc21 (stereo unspecified)	0.438
CCCS(=O)(=O)N(Cc1ccco1)CC(O)Cn1c2ccccc2c2ccccc21 (stereo unspecified)	0.516
CCS(=O)(=O)N(Cc1ccco1)CC(O)Cn1c2ccccc2c2ccccc21 (stereo unspecified)	0.197
CS(=O)(=O)N(CC(O)Cn1c2ccccc2c2ccccc21)c1ccccn1 (stereo unspecified)	> 10
CS(=O)(=O)N(CC(O)Cn1c2ccccc2c2ccccc21)C1CCCC1 (stereo unspecified)	0.308
CS(=O)(=O)N(CC(O)Cn1c2ccccc2c2ccccc21)C1CCCCC1 (stereo unspecified)	0.532
CS(=O)(=O)N(CC(O)Cn1c2ccccc2c2ccccc21)C1COC1 (stereo unspecified)	3.53
CS(=O)(=O)N(CC(O)Cn1c2ccccc2c2ccccc21)C1CCOCC1 (stereo unspecified)	0.819
COCCN(CC(O)Cn1c2ccccc2c2ccccc21)S(C)(=O)=O (stereo unspecified)	1.02
CS(=O)(=O)N(CC(O)Cn1c2ccccc2c2ccccc21)c1ccc(F)cc1 (stereo unspecified)	0.939
O=S1(=O)CCCN1CC(O)Cn1c2ccccc2c2ccccc21 (stereo unspecified)	0.144
O=S1(=O)COCCN1CC(O)Cn1c2ccccc2c2ccccc21 (stereo unspecified)	0.073
O=S1(=O)NCCN1CC(O)Cn1c2ccccc2c2ccccc21 (stereo unspecified)	0.042
O=S1(=O)NCCCN1CC(O)Cn1c2ccccc2c2ccccc21 (stereo unspecified)	0.384
CN1CCCN(CC(O)Cn2c3ccccc3c3ccccc32)S1(=O)=O (stereo unspecified)	0.726
O=S(=O)(c1ccccc1)N(Cc1ccco1)CC(O)Cn1c2ccccc2c2ccccc21 (stereo unspecified)	1.09
O=S(=O)(Cc1ccccc1)N(Cc1ccco1)CC(O)Cn1c2ccccc2c2ccccc21 (stereo unspecified)	0.415
CS(=O)(=O)NCC(O)Cn1c2ccccc2c2ccccc21 (stereo unspecified)	0.479
CCCN(CC(O)Cn1c2ccccc2c2ccccc21)S(C)(=O)=O (stereo unspecified)	0.408
CC(C)N(CC(O)Cn1c2ccccc2c2ccccc21)S(C)(=O)=O (stereo unspecified)	0.511
CC(C)CN(CC(O)Cn1c2ccccc2c2ccccc21)S(C)(=O)=O (stereo unspecified)	0.178
CS(=O)(=O)N(CC(O)Cn1c2ccccc2c2ccccc21)C1CC1 (stereo unspecified)	0.446
CS(=O)(=O)N(CC(O)Cn1c2ccccc2c2ccccc21)C1CCC1 (stereo unspecified)	0.129
CS(=O)(=O)N(Cc1ccco1)CC(O)Cn1c2ccccc2c2ccccc21 (stereo unspecified) [N-(3-carbazol-9-yl-2-hydroxypropyl)-N-(furan-2-ylmethyl)methanesulfonamide]	0.87

The remaining lines, values ahead:

EC50 [µM]	SMILES
1	O=S(=O)(C1CCCCC1)N(Cc1ccco1)CC(O)Cn1c2ccccc2c2ccccc21 (stereo unspecified)
0.288	COCCS(=O)(=O)N(Cc1ccco1)CC(O)Cn1c2ccccc2c2ccccc21 (stereo unspecified)
0.557	O=S(=O)(C1CC1)N(Cc1ccco1)CC(O)Cn1c2ccccc2c2ccccc21 (stereo unspecified)
1.27	CS(=O)(=O)N(CC(O)Cn1c2ccccc2c2ccccc21)C1CC(F)(F)C1 (stereo unspecified)
0.69	CS(=O)(=O)N(CC(O)Cn1c2ccccc2c2ccccc21)C1CCC(F)(F)CC1 (stereo unspecified)
0.272	CS(=O)(=O)N(CC(O)Cn1c2ccccc2c2ccccc21)c1ccccc1 (stereo unspecified)
2.55	CS(=O)(=O)N(CC(O)Cn1c2ccccc2c2ccccc21)c1ccccc1F (stereo unspecified)
0.4	CS(=O)(=O)N(CC(O)Cn1c2ccccc2c2ccccc21)c1cccc(F)c1 (stereo unspecified)
0.818	CS(=O)(=O)N(Cc1ccccc1)CC(O)Cn1c2ccccc2c2ccccc21 (stereo unspecified)
0.19	O=S1(=O)CCN1CC(O)Cn1c2ccccc2c2ccccc21 (stereo unspecified)
0.173	O=S1(=O)CCCCN1CC(O)Cn1c2ccccc2c2ccccc21 (stereo unspecified)
0.132	CN1CCN(CC(O)Cn2c3ccccc3c3ccccc32)S1(=O)=O (stereo unspecified)
0.781	CN(CC(O)Cn1c2ccccc2c2ccccc21)S(C)(=O)=O (stereo unspecified)
0.505	CCN(CC(O)Cn1c2ccccc2c2ccccc21)S(C)(=O)=O (stereo unspecified)
